This passage reports inhibition and Ki results from ChEMBL document CHEMBL1811770, “Synthesis and structural investigation of some pyrimido[5,4-c]quinolin-4(3H)-one derivatives with a long-chain arylpiperazine moiety as potent 5-HT(1A/2A) and 5-HT(7) receptor ligands” (Eur J Med Chem, 2011).

Test [1] concerns the target T1, 5-hydroxytryptamine receptor 1A (Rattus norvegicus) (UniProt P19327).
T1 sequence (whole entry): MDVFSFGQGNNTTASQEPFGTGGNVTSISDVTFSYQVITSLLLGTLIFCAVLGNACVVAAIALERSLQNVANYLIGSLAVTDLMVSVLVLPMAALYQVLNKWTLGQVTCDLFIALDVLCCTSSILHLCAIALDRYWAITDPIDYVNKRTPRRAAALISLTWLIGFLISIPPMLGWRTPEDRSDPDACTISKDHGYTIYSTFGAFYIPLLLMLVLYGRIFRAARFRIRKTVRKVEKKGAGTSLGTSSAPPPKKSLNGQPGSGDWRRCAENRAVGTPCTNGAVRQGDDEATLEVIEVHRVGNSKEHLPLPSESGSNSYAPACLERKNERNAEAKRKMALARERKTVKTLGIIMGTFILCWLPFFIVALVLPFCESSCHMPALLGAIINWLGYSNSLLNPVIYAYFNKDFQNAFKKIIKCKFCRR
Description: Displacement of [3H]8-OH-DPAT from 5HT1A receptor in rat hippocampal membrane at 10^-6 M by radioligand binding assay. The note with it: Hippocampus. It counts as cell membranes. The procedure, abridged:
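Single-point screen at 1 µM on rat hippocampal membranes, reported as % inhibition of [3H]-8-OH-DPAT (170 Ci/mmol) binding. Non-specific binding was defined with 10 µM 5-HT. Compounds inhibiting at least 85% went on to full competition.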
For orientation: In a radioligand displacement assay an active substance lowers the binding of a labelled ligand.

Test [2] concerns the target 5-hydroxytryptamine receptor 2A (Rattus norvegicus) (UniProt P14842). The experiment in a line: Displacement of [3H]ketanserin from 5HT2A receptor in rat cortex membrane at 10^-6 M by radioligand binding assay. It counts as cell membranes. Put shortly: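 Single-point screen at 1 µM, reported as % inhibition of [3H]-ketanserin (88.0 Ci/mmol) binding. Non-specific binding was defined with 1 µM methysergide. Compounds inhibiting at least 85% went on to full competition.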

Test [3] deals with T2, 5-hydroxytryptamine receptor 1A (Rattus norvegicus, UniProt P19327).
T2 sequence (P19327 whole entry): T1 sequence (whole entry)
Description: Displacement of [3H]8-OH-DPAT from 5HT1A receptor in rat hippocampal membrane by radioligand binding assay. It counts as cell membranes, Hippocampus. The procedure, abridged:
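Rat hippocampal membranes were incubated with [3H]-8-OH-DPAT (170 Ci/mmol), with 10 µM 5-HT for non-specific binding. Competition used 7–9 test concentrations, each in triplicate, to give Ki. Values are means of three experiments run in triplicate.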

The target in test [4] is 5-hydroxytryptamine receptor 7 (Homo sapiens, UniProt P34969). Description: Displacement of [3H]-5-CT from human 5-HT7b receptor expressed in HEK293 cells by radioligand binding assay. Type of test: cell-based. The procedure, abridged:
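Membranes from HEK-293 cells stably expressing human 5-HT7b receptor, with [3H]-5-CT (93.0 Ci/mmol) as radioligand. Full competition used 7–9 concentrations of test compound, each run in triplicate. Ki was derived from the inhibition.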

pKi: −log10 of the molar value.

5-hydroxytryptamine receptor 2A (Rattus norvegicus), sequence (P14842 whole entry): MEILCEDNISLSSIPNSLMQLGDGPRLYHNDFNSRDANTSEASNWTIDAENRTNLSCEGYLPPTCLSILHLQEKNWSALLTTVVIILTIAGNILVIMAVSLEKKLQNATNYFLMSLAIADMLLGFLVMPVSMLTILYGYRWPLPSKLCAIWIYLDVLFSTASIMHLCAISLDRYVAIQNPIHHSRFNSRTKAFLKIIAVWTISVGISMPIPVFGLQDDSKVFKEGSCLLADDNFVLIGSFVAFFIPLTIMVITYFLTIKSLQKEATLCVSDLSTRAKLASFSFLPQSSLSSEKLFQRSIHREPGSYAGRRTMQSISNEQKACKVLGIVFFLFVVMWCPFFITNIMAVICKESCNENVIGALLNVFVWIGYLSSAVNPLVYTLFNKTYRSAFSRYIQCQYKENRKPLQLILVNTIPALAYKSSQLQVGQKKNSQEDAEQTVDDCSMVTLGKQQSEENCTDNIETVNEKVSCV
5-hydroxytryptamine receptor 7, sequence (P34969 whole entry): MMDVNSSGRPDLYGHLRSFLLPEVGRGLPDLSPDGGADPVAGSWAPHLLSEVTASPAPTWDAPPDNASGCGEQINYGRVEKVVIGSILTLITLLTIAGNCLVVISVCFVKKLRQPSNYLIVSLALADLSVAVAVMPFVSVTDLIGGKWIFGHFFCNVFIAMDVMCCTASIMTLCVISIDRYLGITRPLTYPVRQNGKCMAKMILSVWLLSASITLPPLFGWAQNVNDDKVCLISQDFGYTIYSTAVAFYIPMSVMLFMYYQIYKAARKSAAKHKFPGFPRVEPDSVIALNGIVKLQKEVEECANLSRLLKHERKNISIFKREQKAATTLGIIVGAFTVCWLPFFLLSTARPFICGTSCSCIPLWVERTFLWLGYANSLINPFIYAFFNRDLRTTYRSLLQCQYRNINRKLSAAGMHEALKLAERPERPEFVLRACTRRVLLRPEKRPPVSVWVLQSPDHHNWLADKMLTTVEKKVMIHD

Broadly, the inhibition is how much of the control response was suppressed. Lower therefore signals little suppression. One may read the pKi as the negative decadic logarithm of the Ki, by convention in mol/L. A higher pKi goes with a low Ki. As for `Cc1ccc2ncc3c(=O)n(CCCN4CCN(c5ccccc5)CC4)cnc3c2c1`, the inhibition in test [1] came out at 86%; in test [2], 28%. In addition, in test [3], the pKi is 6.89.

Consider `O=c1c2cnc3ccccc3c2ncn1CCN1CCN(c2ccc(-c3ncccn3)cc2)CC1`, for which the inhibition was determined as 10% in test [1] and 29% in test [2].

On to `Cc1ccc2c(c1)ncc1c(=O)n(CCCN3CCN(c4ccccc4)CC3)cnc12`, for which the results for the inhibition in test [1] and in test [2] were 86% and 44%, respectively. For the same compound, the pKi in test [3] is 6.90.

For `O=c1c2cnc3ccccc3c2ncn1CCN1CCN(c2ccc(F)cc2)CC1`, the inhibition in test [1] was found to be 40%; in test [2], 14%.

Consider `COc1ccc(N2CCN(CCn3cnc4c(cnc5cc(C)ccc54)c3=O)CC2)cc1`, for which the inhibition in test [1] and in test [2] was 9% each time.

Turning to `Cc1ccc2c(c1)ncc1c(=O)n(CCCN3CCN(c4cccc(Cl)c4)CC3)cnc12`, the values for the inhibition in test [1] and in test [2] were 73% and 40%, respectively.

As for `O=c1c2cnc3ccccc3c2ncn1CCN1CCN(c2cccc(Cl)c2)CC1`, the inhibition was found to be 93% in test [1] and 22% in test [2]. The pKi in test [3] was 7.26.

In the case of `COc1cccc(N2CCN(CCn3cnc4c(cnc5ccccc54)c3=O)CC2)c1`, the values for the inhibition in test [1] and in test [2] were 82% and 11%, respectively.

In the case of `COc1ccccc1N1CCN(CCCCn2cnc3c(cnc4cc(C)ccc43)c2=O)CC1`, the inhibition in test [1] is 99%; in test [2], 43%. Also, the negative-log Ki (pKi) in test [3] was 7.70.

With `COc1ccccc1N1CCN(CCCn2cnc3c(cnc4ccc(C)cc43)c2=O)CC1`, the inhibition in test [1] is 93%; in test [2], 5%. Besides, the pKi in test [3] is 7.59.

Take `COc1ccc(N2CCN(CCCn3cnc4c(cnc5ccccc54)c3=O)CC2)cc1`: the inhibition in test [1] was 0%; in test [2] it was 23%.

Turning to `O=c1c2cnc3ccccc3c2ncn1CCN1CCN(c2cccc(C(F)(F)F)c2)CC1`, the inhibition was found to be 89% in test [1] and 36% in test [2]. In addition, in test [3], the pKi is 6.80.

As to `Cc1ccc2c(c1)ncc1c(=O)n(CCCCN3CCN(c4ccc(F)cc4)CC3)cnc12`, the inhibition is 60% in test [1] and 57% in test [2].

Consider `COc1ccc(N2CCN(CCn3cnc4c(cnc5ccc(C)cc54)c3=O)CC2)cc1`, for which the figures for the inhibition in test [1] and in test [2] were 5% and 4%, respectively.

Turning to `O=c1c2cnc3ccccc3c2ncn1CCN1CCN(c2ccccc2)CC1`, the inhibition was 66% in test [1] and 26% in test [2].

The compound `O=c1c2cnc3ccccc3c2ncn1CCCCN1CCN(c2ccc(F)cc2)CC1` gave a pKi in test [4] of 6.39. Besides, the inhibition is 75% in test [1] and 82% in test [2].

For the compound `O=c1c2cnc3ccccc3c2ncn1CCN1CCN(c2ccc(Cl)cc2)CC1`, the inhibition in test [1] is 11%; in test [2], 4%.

Consider `O=c1c2cnc3ccccc3c2ncn1CCN1CCN(c2ccccc2F)CC1`, for which the results for the inhibition in test [1] and in test [2] were 47% and 25%, respectively.

In the case of `Cc1ccc2ncc3c(=O)n(CCCN4CCN(c5cccc(Cl)c5)CC4)cnc3c2c1`, the inhibition came out at 77% in test [1] and 44% in test [2].

Consider `Cc1ccccc1N1CCN(CCn2cnc3c(cnc4ccccc43)c2=O)CC1`, for which the inhibition in test [1] was 84%; in test [2] it was 34%. The negative logarithm of the Ki (pKi) in test [3] was 6.29.

Consider `Cc1ccc2ncc3c(=O)n(CCCCN4CCN(c5cccc(Cl)c5)CC4)cnc3c2c1`, for which the inhibition in test [1] stood at 91%; in test [2] it was 57%. The compound also showed a pKi in test [3] of 7.17.

In test [4], `COc1ccc(N2CCN(CCCCn3cnc4c(cnc5ccccc54)c3=O)CC2)cc1` had a pKi of less than 5.00. Moreover, the inhibition in test [1] is 11%; in test [2] it was 48%.

On to `COc1ccccc1N1CCN(CCn2cnc3c(cnc4ccc(C)cc43)c2=O)CC1`, for which the inhibition in test [1] was 88%; in test [2], 11%. Moreover, the negative-log Ki (pKi) in test [3] is 7.09.

For the compound `Cc1ccc2ncc3c(=O)n(CCN4CCN(c5cccc(C(F)(F)F)c5)CC4)cnc3c2c1`, the inhibition in test [1] was found to be 82%; in test [2], 8%.

As for `O=c1c2cnc3ccccc3c2ncn1CCCN1CCN(c2cccc(C(F)(F)F)c2)CC1`, the inhibition in test [1] was determined as 85%; in test [2], 44%. In test [3], this compound gave a pKi of 6.61.

On to `O=c1c2cnc3ccccc3c2ncn1CCCN1CCN(c2ccccc2)CC1`, for which the inhibition is 95% in test [1] and 66% in test [2]. The same compound gave a pKi in test [3] of 7.33.

Take `COc1ccccc1N1CCN(CCCCn2cnc3c(cnc4ccc(C)cc43)c2=O)CC1`: the inhibition in test [1] turned out to be 99%; in test [2] it was 48%. The compound further had a pKi in test [3] of 8.10.

Take `COc1cccc(N2CCN(CCCn3cnc4c(cnc5ccccc54)c3=O)CC2)c1`: the inhibition in test [1] is 89%; in test [2], 26%. The pKi in test [3] was 6.92.

Turning to `O=c1c2cnc3ccccc3c2ncn1CCCN1CCN(c2ccccc2F)CC1`, the inhibition in test [1] turned out to be 92%; in test [2], 27%. This compound had a negative-log Ki (pKi) in test [3] of 7.26.

In the case of `Cc1ccc2ncc3c(=O)n(CCCN4CCN(c5ccc(F)cc5)CC4)cnc3c2c1`, the inhibition in test [1] came out at 67%; in test [2], 39%.

In the case of `Cc1ccccc1N1CCN(CCCn2cnc3c(cnc4ccccc43)c2=O)CC1`, the figures for the inhibition in test [1] and in test [2] were 81% and 32%, respectively.

On to `Cc1ccc2c(c1)ncc1c(=O)n(CCCCN3CCN(c4ccccc4F)CC3)cnc12`, for which the inhibition in test [1] came out at 90%; in test [2], 45%. In test [3], this compound had a negative logarithm of the Ki (pKi) of 7.08.

Turning to `COc1ccccc1N1CCN(CCCn2cnc3c(cnc4ccccc43)c2=O)CC1`, the inhibition in test [1] amounted to 97%; in test [2], 8%. In addition, the pKi in test [3] is 7.70.

In the case of `Cc1ccc2c(c1)ncc1c(=O)n(CCN3CCN(c4cccc(C(F)(F)F)c4)CC3)cnc12`, the inhibition in test [1] came out at 88%; in test [2], 8%. This compound also gave a pKi in test [3] of 6.62.

For `COc1ccccc1N1CCN(CCn2cnc3c(cnc4ccccc43)c2=O)CC1`, the results for the inhibition in test [1] and in test [2] were 93% and 36%, respectively. This compound also had a pKi in test [3] of 7.38.

Take `Cc1ccc2ncc3c(=O)n(CCCCN4CCN(c5ccc(F)cc5)CC4)cnc3c2c1`: the inhibition in test [1] was 72%; in test [2], 56%.

As to `O=c1c2cnc3ccccc3c2ncn1CCCN1CCN(c2ccc(F)cc2)CC1`, the inhibition came out at 85% in test [1] and 73% in test [2]. For the same compound, in test [3], the pKi is 6.89.

In the case of `Cc1ccc2ncc3c(=O)n(CCCCN4CCN(c5ccccc5F)CC4)cnc3c2c1`, the figures for the inhibition in test [1] and in test [2] were 94% and 34%, respectively. In test [3], the pKi is 7.01.

Consider `O=c1c2cnc3ccccc3c2ncn1CCCN1CCN(c2ccc(Cl)cc2)CC1`, for which the inhibition in test [1] came out at 42%; in test [2] it was 67%.

For the compound `Cc1ccc2c(c1)ncc1c(=O)n(CCCN3CCN(c4ccc(F)cc4)CC3)cnc12`, the inhibition in test [1] is 68%; in test [2] it was 45%.

Take `COc1ccc(N2CCN(CCn3cnc4c(cnc5ccccc54)c3=O)CC2)cc1`: the figures for the inhibition in test [1] and in test [2] were 6% and 28%, respectively.

For the compound `O=c1c2cnc3ccccc3c2ncn1CCCN1CCN(c2cccc(Cl)c2)CC1`, the inhibition stood at 91% in test [1] and 63% in test [2]. The pKi in test [3] is 7.10.

In the case of `O=c1c2cnc3ccccc3c2ncn1CCCN1CCN(c2ccccc2Cl)CC1`, the inhibition in test [1] stood at 87%; in test [2], 41%. The pKi in test [3] was 7.03.

As for `O=c1c2cnc3ccccc3c2ncn1CCN1CCN(c2ccccc2Cl)CC1`, the figures for the inhibition in test [1] and in test [2] were 90% and 17%, respectively. In addition, in test [3], the pKi is 7.11.

Turning to `COc1ccccc1N1CCN(CCn2cnc3c(cnc4cc(C)ccc43)c2=O)CC1`, the inhibition in test [1] stood at 96%; in test [2], 19%. For the same compound, the negative-log Ki (pKi) in test [3] is 7.85.

On to `Cc1ccc2c(c1)ncc1c(=O)n(CCCCN3CCN(c4cccc(Cl)c4)CC3)cnc12`, for which the results for the inhibition in test [1] and in test [2] were 85% and 62%, respectively. In test [3], this compound showed a pKi of 6.76.

The compound `O=c1c2cnc3ccccc3c2ncn1CCCCN1CCN(c2ccc(Cl)cc2)CC1` showed a negative logarithm of the Ki (pKi) in test [4] of 6.48. For the same compound, the inhibition in test [1] was 54%; in test [2], 79%.

For the compound `COc1ccccc1N1CCN(CCCn2cnc3c(cnc4cc(C)ccc43)c2=O)CC1`, the inhibition in test [1] was determined as 92%; in test [2], 18%. Further, the pKi in test [3] is 7.51.
